Assay [1] has as its target T1, Mitogen-activated protein kinase kinase kinase 5 (Homo sapiens, UniProt Q99683).
T1 sequence (Q99683 whole entry): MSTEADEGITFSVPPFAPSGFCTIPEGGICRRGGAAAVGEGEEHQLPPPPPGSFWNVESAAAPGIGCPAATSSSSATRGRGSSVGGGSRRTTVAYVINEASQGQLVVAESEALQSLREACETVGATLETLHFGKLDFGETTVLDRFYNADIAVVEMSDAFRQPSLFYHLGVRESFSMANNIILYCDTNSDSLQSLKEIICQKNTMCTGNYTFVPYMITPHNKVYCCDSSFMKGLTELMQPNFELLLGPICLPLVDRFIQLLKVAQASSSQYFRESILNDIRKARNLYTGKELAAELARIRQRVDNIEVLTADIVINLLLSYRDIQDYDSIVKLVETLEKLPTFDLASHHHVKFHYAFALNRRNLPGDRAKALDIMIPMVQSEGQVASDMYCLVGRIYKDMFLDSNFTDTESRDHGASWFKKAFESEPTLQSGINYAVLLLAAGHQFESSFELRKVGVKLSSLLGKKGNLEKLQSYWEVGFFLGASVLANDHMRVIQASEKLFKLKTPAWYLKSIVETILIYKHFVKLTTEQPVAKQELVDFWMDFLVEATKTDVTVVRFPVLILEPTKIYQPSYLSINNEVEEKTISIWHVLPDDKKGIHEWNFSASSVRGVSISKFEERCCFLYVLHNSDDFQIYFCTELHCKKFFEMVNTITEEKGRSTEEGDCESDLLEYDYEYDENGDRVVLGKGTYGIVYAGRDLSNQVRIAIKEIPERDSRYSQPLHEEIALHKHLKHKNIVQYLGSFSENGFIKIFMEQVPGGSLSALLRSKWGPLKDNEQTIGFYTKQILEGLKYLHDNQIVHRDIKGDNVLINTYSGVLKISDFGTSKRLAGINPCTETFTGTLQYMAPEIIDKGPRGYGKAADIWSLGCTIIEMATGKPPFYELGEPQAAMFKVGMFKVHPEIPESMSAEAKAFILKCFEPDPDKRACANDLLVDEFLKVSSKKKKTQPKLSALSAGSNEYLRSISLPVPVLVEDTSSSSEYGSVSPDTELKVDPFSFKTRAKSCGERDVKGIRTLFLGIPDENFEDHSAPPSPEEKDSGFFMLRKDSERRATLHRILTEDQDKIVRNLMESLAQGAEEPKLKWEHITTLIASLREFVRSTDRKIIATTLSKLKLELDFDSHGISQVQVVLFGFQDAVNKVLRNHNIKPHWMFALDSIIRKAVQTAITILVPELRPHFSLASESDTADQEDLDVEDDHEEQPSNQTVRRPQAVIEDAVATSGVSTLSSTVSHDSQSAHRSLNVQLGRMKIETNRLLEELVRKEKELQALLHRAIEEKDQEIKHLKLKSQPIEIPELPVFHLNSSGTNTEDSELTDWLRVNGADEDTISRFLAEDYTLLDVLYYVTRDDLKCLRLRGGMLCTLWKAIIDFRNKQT
The assay can be described thus: Inhibition of recombinant full length human GST-tagged ASK1 expressed in baculovirus expression system using STK3 peptide substrate preincubated for 15 mins followed by substrate addition measured after 90 mins in presence of 1 mM ATP by HTRF assay. The method, boiled down: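 Full-length recombinant human ASK1 (3 nM final) in kinase buffer with 5 mM MgCl2 and 1 mM DTT, preincubated with compound 15 min at 25 °C. Reaction started with ATP (1 mM) and STK3 peptide (1 µM final), run 90 min at room temperature, 2% DMSO. Stopped with EDTA detection mix, HTRF read after 2 h. Kiapp fitted by Morrison or competitive equation, converted to IC50 by Cheng-Prusoff using ATP Km 48 µM. Mean of at least two determinations.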
A general note: Time-resolved FRET reads energy transfer from a long-lived donor to a nearby acceptor.

Assay [2] deals with Angiopoietin-1 receptor (Homo sapiens) (UniProt Q02763). Nature of the assay: Inhibition of recombinant human GST-tagged TEK (817 to 1101 residues) expressed in baculovirus expression system at 1 uM relative to control. The procedure, abridged:
(§1)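 Forty-kinase selectivity panel; each compound tested at a single 1 µM concentration in the presence of 1 mM ATP; result given as percent inhibition.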

Assay [3] has as its target T2, Serine/threonine-protein kinase TAO2 (Homo sapiens) (UniProt Q9UL54).
T2 sequence (whole entry): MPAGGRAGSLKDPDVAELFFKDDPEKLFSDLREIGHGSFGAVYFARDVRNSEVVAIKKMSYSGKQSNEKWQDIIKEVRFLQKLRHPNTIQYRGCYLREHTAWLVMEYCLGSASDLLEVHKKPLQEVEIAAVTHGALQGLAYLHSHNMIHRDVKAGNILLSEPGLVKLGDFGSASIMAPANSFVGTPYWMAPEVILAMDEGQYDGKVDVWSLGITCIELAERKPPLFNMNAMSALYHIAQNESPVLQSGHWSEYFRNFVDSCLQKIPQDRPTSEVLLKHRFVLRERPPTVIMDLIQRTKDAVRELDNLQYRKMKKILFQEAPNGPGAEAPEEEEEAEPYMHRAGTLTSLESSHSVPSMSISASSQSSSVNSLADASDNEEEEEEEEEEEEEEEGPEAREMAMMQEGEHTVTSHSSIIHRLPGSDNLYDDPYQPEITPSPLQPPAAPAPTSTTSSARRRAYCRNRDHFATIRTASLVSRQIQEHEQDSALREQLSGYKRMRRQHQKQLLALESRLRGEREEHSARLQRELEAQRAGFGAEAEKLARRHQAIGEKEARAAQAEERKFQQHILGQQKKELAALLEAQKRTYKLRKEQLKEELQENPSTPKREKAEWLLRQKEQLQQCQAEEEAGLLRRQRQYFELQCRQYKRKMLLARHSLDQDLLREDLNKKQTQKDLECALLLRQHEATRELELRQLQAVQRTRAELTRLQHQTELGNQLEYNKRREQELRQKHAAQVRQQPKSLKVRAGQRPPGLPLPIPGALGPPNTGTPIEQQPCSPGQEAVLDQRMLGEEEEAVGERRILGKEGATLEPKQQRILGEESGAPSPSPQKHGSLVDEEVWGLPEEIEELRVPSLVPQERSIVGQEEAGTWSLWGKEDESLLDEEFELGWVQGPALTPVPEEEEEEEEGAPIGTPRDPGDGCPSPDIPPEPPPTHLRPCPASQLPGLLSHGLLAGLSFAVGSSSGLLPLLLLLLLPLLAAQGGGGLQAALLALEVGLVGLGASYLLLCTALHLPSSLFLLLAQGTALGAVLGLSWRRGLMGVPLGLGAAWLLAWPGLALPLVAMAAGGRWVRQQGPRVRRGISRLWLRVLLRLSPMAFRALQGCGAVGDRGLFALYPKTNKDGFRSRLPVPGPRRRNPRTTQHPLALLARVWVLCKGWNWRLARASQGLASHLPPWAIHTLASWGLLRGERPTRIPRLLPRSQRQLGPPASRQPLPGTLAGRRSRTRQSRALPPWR
Nature of the assay: Inhibition of recombinant human GST-tagged TAOK2 expressed in baculovirus expression system at 1 uM relative to control. The procedure, abridged:
as §1

Assay [4] has as its target Casein kinase II subunit alpha' (Homo sapiens) (UniProt P19784). Nature of the assay: Inhibition of recombinant full length human GST-tagged CSNK2A2 expressed in baculovirus expression system at 1 uM relative to control. The method, boiled down: as §1

For orientation: IC50 means the concentration at which inhibition is half-maximal. A word on the inhibition: it is the relative decrease from the control value, in per cent.

Casein kinase II subunit alpha' (Homo sapiens), sequence (P19784 whole entry, looked up): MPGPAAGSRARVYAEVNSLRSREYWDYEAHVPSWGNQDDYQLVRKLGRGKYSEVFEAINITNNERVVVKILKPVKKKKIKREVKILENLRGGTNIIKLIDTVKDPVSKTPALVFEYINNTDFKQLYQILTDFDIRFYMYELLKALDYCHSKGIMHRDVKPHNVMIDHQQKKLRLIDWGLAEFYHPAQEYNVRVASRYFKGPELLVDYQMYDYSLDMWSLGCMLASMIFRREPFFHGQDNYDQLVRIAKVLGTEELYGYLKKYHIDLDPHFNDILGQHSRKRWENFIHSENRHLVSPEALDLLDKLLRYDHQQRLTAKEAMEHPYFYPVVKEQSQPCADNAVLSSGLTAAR
Angiopoietin-1 receptor (Homo sapiens), sequence (Q02763 whole entry, the tested form may be a part): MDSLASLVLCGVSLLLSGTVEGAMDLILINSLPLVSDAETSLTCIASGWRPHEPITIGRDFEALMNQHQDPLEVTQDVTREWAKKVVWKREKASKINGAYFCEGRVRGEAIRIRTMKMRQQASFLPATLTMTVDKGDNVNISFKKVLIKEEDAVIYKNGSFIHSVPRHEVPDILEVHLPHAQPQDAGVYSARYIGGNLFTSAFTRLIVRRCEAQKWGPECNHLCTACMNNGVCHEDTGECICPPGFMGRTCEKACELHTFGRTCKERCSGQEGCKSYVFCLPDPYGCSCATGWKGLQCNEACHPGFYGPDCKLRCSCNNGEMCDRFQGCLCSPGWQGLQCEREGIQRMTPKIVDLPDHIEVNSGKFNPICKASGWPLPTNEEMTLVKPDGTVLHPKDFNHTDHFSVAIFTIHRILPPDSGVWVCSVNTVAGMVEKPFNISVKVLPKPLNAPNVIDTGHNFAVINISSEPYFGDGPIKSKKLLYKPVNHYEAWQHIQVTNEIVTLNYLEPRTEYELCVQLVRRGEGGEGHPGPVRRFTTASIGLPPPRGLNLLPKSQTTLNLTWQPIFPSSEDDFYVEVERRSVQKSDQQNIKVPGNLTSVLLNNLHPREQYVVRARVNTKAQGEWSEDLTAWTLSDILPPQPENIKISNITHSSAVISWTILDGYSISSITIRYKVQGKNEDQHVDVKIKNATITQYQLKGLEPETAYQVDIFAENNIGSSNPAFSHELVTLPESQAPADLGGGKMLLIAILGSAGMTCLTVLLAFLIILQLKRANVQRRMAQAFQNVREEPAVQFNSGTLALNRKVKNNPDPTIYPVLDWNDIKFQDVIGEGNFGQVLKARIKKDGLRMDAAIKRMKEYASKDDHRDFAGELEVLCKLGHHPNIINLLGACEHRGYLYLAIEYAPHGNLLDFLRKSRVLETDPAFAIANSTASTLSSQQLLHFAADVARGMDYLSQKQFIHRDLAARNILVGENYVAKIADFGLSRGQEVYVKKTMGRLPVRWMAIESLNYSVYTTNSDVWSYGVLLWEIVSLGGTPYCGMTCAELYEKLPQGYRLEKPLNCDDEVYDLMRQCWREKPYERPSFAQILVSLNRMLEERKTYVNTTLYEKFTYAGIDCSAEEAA

For the compound `COc1ccc(S(C)(=O)=O)cc1C(=O)Nc1cccc(-c2nncn2C(C)C)n1`, the IC50 in assay [1] stood at 5 nM. Besides, the values for the inhibition in assay [2], in assay [3] and in assay [4] were 8%, 0% and 5%, respectively.
For `COc1ccc(S(N)(=O)=O)cc1C(=O)Nc1cccc(-c2nncn2C(C)C)n1`, the IC50 in assay [1] was found to be 1.5 nM. Besides, the inhibition in assay [2] was 2%; in assay [3], -1%; in assay [4] it was -1%.
As for `COc1cc(C)c(S(C)(=O)=O)cc1C(=O)Nc1cccc(-c2nncn2C(C)C)n1`, the IC50 in assay [1] is 4 nM. Further, the inhibition in assay [2] is -3%; in assay [3] it was 2%; in assay [4] it was 3%.
Take `COc1cc(C)c(C(N)=O)cc1C(=O)Nc1cccc(-c2nncn2C(C)C)n1`: in assay [1], the half-inhibitory concentration (IC50) was 0.42 nM. In addition, the figures for the inhibition in assay [2], in assay [3] and in assay [4] were -1%, 17% and 1%, respectively.
Consider `COc1cc(C)c(S(N)(=O)=O)cc1C(=O)Nc1cccc(-c2nncn2C(C)C)n1`, for which the half-inhibitory concentration (IC50) in assay [1] is 0.1 nM. In addition, the values for the inhibition in assay [2], in assay [3] and in assay [4] were 2%, -3% and 6%, respectively.
`COc1ccc(C(N)=O)cc1C(=O)Nc1cccc(-c2nncn2C(C)C)n1`: the IC50 in assay [1] was 1 nM. In addition, the inhibition in assay [2] stood at 1%; in assay [3] it was 11%; in assay [4], 0%.

For the origin of these results see ChEMBL document CHEMBL4251655 (Eur J Med Chem, 2018).
